The structures appear in SMILES notation. pEC50: −log10 of the molar value.

Results on five compounds are retold here after ChEMBL document CHEMBL3826928, “Incorporation of Phosphonate into Benzonaphthyridine Toll-like Receptor 7 Agonists for Adsorption to Aluminum Hydroxide” (J Med Chem, 2016).

Data set [1] in a line: Adsorption on alum in pH 6.5 histidine buffer assessed as compound adsorbed at 1 mg/ml incubated for 1 hr in presence of inorganic phosphate by LC-MS analysis. Type of data set: physicochemical. Particulars: pH 6.5, 1 h; call rule not given here.
The target of data set [2] is T1, Toll-like receptor 7 (Homo sapiens, UniProt Q9NYK1).
T1 sequence (Q9NYK1 whole entry): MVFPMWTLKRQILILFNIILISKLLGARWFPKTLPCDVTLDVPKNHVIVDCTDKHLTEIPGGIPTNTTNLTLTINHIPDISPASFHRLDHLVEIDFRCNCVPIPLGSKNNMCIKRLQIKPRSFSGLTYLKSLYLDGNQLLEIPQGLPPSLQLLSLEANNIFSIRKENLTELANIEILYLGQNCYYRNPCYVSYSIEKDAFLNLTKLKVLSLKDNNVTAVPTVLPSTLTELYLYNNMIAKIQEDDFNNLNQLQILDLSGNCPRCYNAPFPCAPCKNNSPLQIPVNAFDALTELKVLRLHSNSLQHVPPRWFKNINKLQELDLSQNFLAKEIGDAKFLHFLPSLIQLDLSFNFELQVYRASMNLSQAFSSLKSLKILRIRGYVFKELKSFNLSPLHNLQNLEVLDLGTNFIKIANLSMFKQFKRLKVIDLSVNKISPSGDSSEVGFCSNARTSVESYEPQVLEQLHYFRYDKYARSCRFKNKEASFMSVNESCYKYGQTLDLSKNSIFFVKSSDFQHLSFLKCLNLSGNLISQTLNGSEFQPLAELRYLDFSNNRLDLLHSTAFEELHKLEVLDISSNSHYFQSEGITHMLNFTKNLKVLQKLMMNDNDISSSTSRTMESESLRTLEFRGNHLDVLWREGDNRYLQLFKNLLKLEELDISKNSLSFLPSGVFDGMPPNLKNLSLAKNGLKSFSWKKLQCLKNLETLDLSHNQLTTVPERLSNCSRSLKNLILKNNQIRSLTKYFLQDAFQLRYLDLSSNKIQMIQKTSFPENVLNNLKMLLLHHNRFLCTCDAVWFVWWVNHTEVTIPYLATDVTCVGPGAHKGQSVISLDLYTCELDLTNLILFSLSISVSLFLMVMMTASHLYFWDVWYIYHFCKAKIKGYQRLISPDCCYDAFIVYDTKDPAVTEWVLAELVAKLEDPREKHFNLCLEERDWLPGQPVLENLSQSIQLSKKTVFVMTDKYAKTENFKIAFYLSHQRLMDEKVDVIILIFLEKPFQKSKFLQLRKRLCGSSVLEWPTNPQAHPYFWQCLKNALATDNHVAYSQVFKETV
Briefly: Agonist activity at TLR7 in human PBMC assessed as induction of IL-6 secretion in supernatant after 18 hrs. Particulars: read-out: EC50. In a few lines: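 Isolated human PBMCs washed in PBS, resuspended in RPMI1640 with 10% heat-inactivated FBS, pyruvate, HEPES, at 1 × 10⁶ cells/mL. Compounds as in-situ sodium salts from 10 mM aqueous stocks, 3-fold 10-point dilutions from 30 μM.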

In data set [3] the target is T2, Toll-like receptor 7 (Mus musculus) (UniProt P58681).
T2 sequence (whole entry): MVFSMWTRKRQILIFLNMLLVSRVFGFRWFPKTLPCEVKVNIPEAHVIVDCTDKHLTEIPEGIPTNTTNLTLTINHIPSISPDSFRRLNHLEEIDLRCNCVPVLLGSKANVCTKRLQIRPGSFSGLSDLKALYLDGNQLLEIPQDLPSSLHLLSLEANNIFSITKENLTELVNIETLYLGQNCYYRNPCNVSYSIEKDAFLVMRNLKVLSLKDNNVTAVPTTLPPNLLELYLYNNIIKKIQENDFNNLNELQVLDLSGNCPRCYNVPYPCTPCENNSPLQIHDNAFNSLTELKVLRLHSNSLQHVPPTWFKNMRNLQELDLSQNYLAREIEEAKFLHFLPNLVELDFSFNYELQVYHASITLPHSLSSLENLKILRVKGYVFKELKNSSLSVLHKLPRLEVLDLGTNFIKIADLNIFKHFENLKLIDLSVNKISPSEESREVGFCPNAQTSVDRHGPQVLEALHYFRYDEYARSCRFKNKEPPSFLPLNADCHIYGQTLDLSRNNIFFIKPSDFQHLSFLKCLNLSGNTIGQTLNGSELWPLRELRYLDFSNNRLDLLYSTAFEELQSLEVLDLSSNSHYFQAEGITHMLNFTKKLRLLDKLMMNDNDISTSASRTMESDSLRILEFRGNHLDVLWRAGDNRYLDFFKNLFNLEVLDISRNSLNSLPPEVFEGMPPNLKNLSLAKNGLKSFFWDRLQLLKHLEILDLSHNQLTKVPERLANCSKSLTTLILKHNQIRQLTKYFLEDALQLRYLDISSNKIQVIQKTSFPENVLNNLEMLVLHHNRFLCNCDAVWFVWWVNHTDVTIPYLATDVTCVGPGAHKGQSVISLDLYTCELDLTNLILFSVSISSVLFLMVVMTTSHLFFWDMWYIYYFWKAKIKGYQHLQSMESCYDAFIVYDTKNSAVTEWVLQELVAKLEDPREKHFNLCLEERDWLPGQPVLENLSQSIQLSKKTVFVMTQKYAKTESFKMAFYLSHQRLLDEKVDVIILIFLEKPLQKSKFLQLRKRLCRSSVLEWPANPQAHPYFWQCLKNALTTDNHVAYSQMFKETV
The data set can be described thus: Agonist activity at TLR7 in Balb/c mouse splenocytes assessed as induction of IL-6 secretion in supernatant after 18 hrs relative to resiquimod. Type of data set: cell-based. In a few lines:
(§1)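 Spleens from female BALB/c mice (6−10 weeks), single-cell suspension, RBC lysis; 5 × 10⁵ splenocytes per well in RPMI 1640 with 10% FCS, 2-ME. Compounds as sodium salts (1 equiv NaOH) from 10 mM water stocks, 3-fold 10-point dilutions from 30 μM.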

In data set [4] the target is T3, Toll-like receptor 7 (Mus musculus, UniProt P58681).
T3 sequence (P58681 whole entry): T2 sequence (whole entry)
Briefly: Agonist activity at TLR7 in Balb/c mouse splenocytes assessed as induction of IL-6 secretion in supernatant after 18 hrs. Type of data set: cell-based. The procedure, abridged: as §1

As to `Cc1cc(OCCOCCOCCC(F)(F)P(=O)(O)O)ccc1CCc1cnc2c(N)nc3cc(CCC(=O)O)ccc3c2c1`, in data set [1], the Activity entry was “Not Active”. Besides, the values for the pEC50 on Toll-like receptor 7 [2] and on Toll-like receptor 7 [4] were 5.68 and 5.92, respectively. Also, the %max in data set [3] amounted to 80%.
Regarding `Cc1ccc2c(c1)nc(N)c1ncc(CCc3ccc(OCCOCCOCCC(F)(F)P(=O)(O)O)cc3C)cc12`, in data set [1], the Activity entry was “Not Active”. Further, the pEC50 at Toll-like receptor 7 [2] was 6.01; on Toll-like receptor 7 [4] it was 6.09. The %max in data set [3] was found to be 100%.
With `Cc1ccc2c(c1)nc(N)c1ncc(CCc3ccc(OCCCP(=O)(O)O)cc3C)cc12`, the figures for the pEC50 at Toll-like receptor 7 [2] and on Toll-like receptor 7 [4] were 4.52 and 5.96, respectively. Moreover, the %max in data set [3] came to 98%.
With `Cc1cc(OCCCC(F)(F)P(=O)(O)O)ccc1CCc1cnc2c(N)nc3cc(CCC(=O)O)ccc3c2c1`, the Activity result in data set [1] is “Not Active”. Also, the pEC50 at Toll-like receptor 7 [2] was 6.44; at Toll-like receptor 7 [4], 5.62. Besides, the %max in data set [3] was found to be 74%.
In the case of `Cc1cc(OCCOCCOCCP(=O)(O)O)ccc1CCc1cnc2c(N)nc3cc(CCC(=O)O)ccc3c2c1`, the Activity result in data set [1] is reported as “Not Active”. In addition, the pEC50 was 6.31 on Toll-like receptor 7 [2] and 6.72 on Toll-like receptor 7 [4]. Further, in data set [3], the %max is 140%.

As usually defined, the pEC50 is the EC50 on a negative log10 scale, so that one unit is a factor of ten.
